Twelve compounds from PubChem BioAssay can be followed below.

Test [1] in a line: reduced viability of SK-BR-3 breast cancer cells – cell-based, 24 h, human, pilot screen (AID 572;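 active = viability at or below 10% of carrier control in both of two separate runs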;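 also: compound exposure lasted between 18 and 24 h rather than exactly 24 h; 100% = carrier-treated control wells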). Conditions: SK-BR-3 viability, CellTiter-Glo luminescence, at 10 µM, stronger effect = lower value. In general terms: In ATP-based viability assays light output follows the ATP content of the culture.
Test [2] can be described thus: HUVEC growth inhibition – cell-based, human, primary screen (AID 575;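 active = viability at or below 30% in both replicate assays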;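 also: 100% = median of untreated cell wells with 0.1% DMSO on each plate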). Conditions: HUVEC proliferation, CellTiter-Glo luminescence, 72 h; at 10 µM; stronger effect = lower value. An outline of the steps: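 Test system: primary human umbilical vein endothelial cells; medium: endothelial basal medium with 2% FBS plus growth supplements; dosing: 10 µM compound only; times: 72 h treatment at 37 °C; signal: CTG luminescence; read-out: % viability relative to median vehicle-well signal on each plate; control set: vehicle and MePR control wells; plate: 384-well, collagen-coated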

Test [3] in a line: H69AR cell proliferation blockers – human, duplicate replicates, primary screen (AID 580).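 Also: 100% = mean luminescence of untreated wells and 0% = no signal.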 Conditions: H69AR lung tumor cells viability, ATP luminescence, 72 h; at 10 µM; stronger effect = lower value.
A short description of test [4]: MRP1 drug-resistance reversers in H69AR cells – cell-based, doxorubicin co-treatment, pilot screen (AID 601;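 active = viability loss from added drug above about 55%, and viability with drug at most 40%, in both replicates, limit read from the data, passing the limit was not always enough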). Conditions: CellTiter-Glo, 72 h, at 10 µM; for differential viability (reversal): stronger effect = higher value.
A short description of test [5]: yeast transport mutant growth inhibition pilot in 384-well plates, post-Golgi transport modulator project (AID 636; in the data active = inhibition above about 31%). Conditions: absorbance 615 nm, about 18 h, stronger effect = higher value.
Test [6] in a line: growth suppression of yeast trafficking mutant, preliminary HTS, modulators of trafficking downstream of Golgi apparatus project, 1536-format plate, OD 615 nm (AID 637; in the data active = inhibition above about 30%). Conditions: yeast transport mutant growth, absorbance 615 nm, 18 h; stronger effect = higher value.
Setting [7] is: H69AR cells + 2 uM doxorubicin, measured here: viability with 2 uM doxorubicin, stronger effect = lower value.
The mark [8] stands for this setting: H69AR cells, compound alone cytotoxicity.

Active and inactive are the calls of the source.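 The calls were made as follows, unless noted: active = viability at or under a set limit in both replicates, limit being median viability minus 3 SD (cut at about 48% in these data, passing the limit was not always enough); inconclusive = at or under the limit in just one replicate; inactive = at or above the limit in both replicates.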

As a reminder, the viability is a read-out of living cells in per cent, often relative to untreated cells. The inhibition is the relative decrease from the control value, in per cent. On to `Cc1cn(C2CC3OCC3O2)c(=O)[nH]c1=O` (stereo unspecified), for which the viability in test [1] is 101% (inactive); in test [2], 110% (inactive); in test [3], 94.2% (inactive); in test [4] (setting [7]), 98.5%; in test [4] (setting [8]), 94.2%. In test [4] (H69AR cells + 2 uM doxorubicin), the differential viability (reversal) was -4.39% (inactive). Moreover, the inhibition in test [5] was -7.12% (inactive); in test [6], -16.2% (inactive).
On to `Cc1ccccc1C(=O)NC1CCN(Cc2nnnn2CCc2ccccc2)CC1`, for which the viability is 124% (inactive) in test [1]; 112% (inactive) in test [2]; 86.8% (inactive) in test [3]; 91.3% in test [4] (setting [7]); 86.8% in test [4] (setting [8]). Besides, the differential viability (reversal) in test [4] (H69AR cells + 2 uM doxorubicin) is -4.45% (inactive). For the same compound, the inhibition in test [5] was -5.19% (inactive); in test [6] it was 7.05% (inactive).
In the case of `CCCN(CCC)C(=O)C(CCC(=O)O)NC(=O)c1ccccc1` (stereo unspecified), the viability in test [1] was 108% (inactive); in test [2], 94.9% (inactive); in test [3], 105% (inactive); in test [4] (setting [7]), 95.9%; in test [4] (setting [8]), 105%. In addition, the differential viability (reversal) in test [4] (H69AR cells + 2 uM doxorubicin) was 9.32% (inactive). Further, the inhibition in test [5] was -5.32% (inactive); in test [6] it was 2.33% (inactive).
With `COC(=O)c1cccc(S(=O)(=O)N2CCC(C)CC2)c1`, the viability in test [1] was 100% (inactive); in test [2], 105% (inactive); in test [3] it was 93.8% (inactive); in test [4] (setting [7]) it was 98.1%; in test [4] (setting [8]), 93.8%. The differential viability (reversal) in test [4] (H69AR cells + 2 uM doxorubicin) was -4.31% (inactive). The values for the inhibition in test [5] and in test [6] were 0.52% (inactive) and -3.44% (inactive), respectively.
With `CCn1cc(C(=O)O)c(=O)c2cc(F)c(N3CCNCC3)nc21`, the viability was 106% (inactive) in test [1]; 84% (inactive) in test [2]; 105% (inactive) in test [3]; 102% in test [4] (setting [7]); 105% in test [4] (setting [8]). For the same compound, the differential viability (reversal) in test [4] (H69AR cells + 2 uM doxorubicin) was 3.24% (inactive). Moreover, the results for the inhibition in test [5] and in test [6] were 2.34% (inactive) and -2.33% (inactive), respectively.
In the case of `CC(C)NCC(O)COc1ccc(CC(N)=O)cc1` (stereo unspecified), the viability in test [1] is 88% (inactive); in test [2] it was 87.5% (inactive); in test [3], 88.1% (inactive); in test [4] (setting [7]), 88.7%; in test [4] (setting [8]) it was 88.1%. In addition, in test [4] (H69AR cells + 2 uM doxorubicin), the differential viability (reversal) is -0.64% (inactive). In addition, the results for the inhibition in test [5] and in test [6] were 1.95% (inactive) and -2.67% (inactive), respectively.
As to `CC(C)(C)NCC(O)c1cc(O)cc(O)c1` (stereo unspecified), the viability was 127% (inactive) in test [1]; 109% (inactive) in test [2]; 98.9% (inactive) in test [3]; 91.4% in test [4] (setting [7]); 98.9% in test [4] (setting [8]). The differential viability (reversal) in test [4] (H69AR cells + 2 uM doxorubicin) was 7.49% (inactive). The inhibition in test [5] was -2.73% (inactive); in test [6] it was 2.5% (inactive).
For `CCC1CCCCN1C(=O)CSc1nnc(-c2ccco2)o1` (stereo unspecified), the viability in test [1] is 126% (inactive); in test [2], 94.4% (inactive); in test [3], 85.7% (inactive); in test [4] (setting [7]) it was 82.3%; in test [4] (setting [8]), 85.7%. For the same compound, in test [4] (H69AR cells + 2 uM doxorubicin), the differential viability (reversal) is 3.32% (inactive). Further, the inhibition in test [5] was -1.78% (inactive); in test [6], -6.45% (inactive).
On to `Cc1ccc2c(c1C)NC(=O)C2(O)CC(=O)c1ccc2c(c1)OCO2` (stereo unspecified), for which the viability was 88% (inactive) in test [1]; 83.2% (inactive) in test [2]; 88% (inactive) in test [3]; 94% in test [4] (setting [7]); 88% in test [4] (setting [8]). In addition, the differential viability (reversal) in test [4] (H69AR cells + 2 uM doxorubicin) was -5.94% (inactive). Besides, the inhibition in test [5] is -1.1% (inactive); in test [6] it was 2.9% (inactive).
In the case of `Cc1c(N=C2SCC(=O)N2c2c(C)n(C)n(-c3ccccc3)c2=O)c(=O)n(-c2ccccc2)n1C`, the viability in test [1] was 120% (inactive); in test [2], 113% (inactive); in test [3], 94.2% (inactive); in test [4] (setting [7]), 90.6%; in test [4] (setting [8]), 94.2%. The differential viability (reversal) in test [4] (H69AR cells + 2 uM doxorubicin) is 3.54% (inactive). Also, the values for the inhibition in test [5] and in test [6] were -1.43% (inactive) and -1.31% (inactive), respectively.
`CS(=O)(=O)NCC(c1cccnc1)N1CCN(c2ccc(F)cc2)CC1` (stereo unspecified): the viability in test [1] is 107% (inactive); in test [2], 113% (inactive); in test [3], 92.2% (inactive); in test [4] (setting [7]), 91.3%; in test [4] (setting [8]), 92.2%. In test [4] (H69AR cells + 2 uM doxorubicin), the differential viability (reversal) was 0.865% (inactive). The results for the inhibition in test [5] and in test [6] were -1.89% (inactive) and -3.45% (inactive), respectively.
Take `CCc1ccc(Nc2cc(=O)n(C3CCCCC3)c(=O)[nH]2)cc1`: the viability in test [1] was 136% (inactive); in test [2], 44% (inactive); in test [3], 18.3% (active); in test [4] (setting [7]) it was 50.4%; in test [4] (setting [8]), 18.3%. In test [4] (H69AR cells + 2 uM doxorubicin), the differential viability (reversal) was -32.1% (inactive). Further, the inhibition in test [5] is -3.65% (inactive); in test [6] it was -13% (inactive).
